The structures appear in SMILES notation. Some results are limits rather than exact numbers.

In data set [1] the test system is U-87 MG. Put plainly: Antiproliferative activity against human U-87 MG cells assessed as inhibition of cell proliferation incubated for 72 hrs by CellTiter-Glo luminescent assay. The format is functional, cell-based, U-87MG ATCC. Summed up: (§1)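 A549 in RPMI 1640 and U-87MG in DMEM, each with 10% FCS and 1% glutamine, at 37 °C and 5% CO₂. Cells seeded at 3000/well, dosed the next day, treated 72 h. Viability read by CellTiter-Glo luminescence with DMSO-treated cells set to 100%. IC50 taken from survival curves over three independent experiments.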

Data set [2] has as its system A549. Put plainly: Antiproliferative activity against human A549 cells assessed as inhibition of cell proliferation incubated for 72 hrs by CellTiter-Glo luminescent assay. Type of data set: functional, cell-based. To be noted: A549, 72 h. Summed up: as §1
The target in data set [3] is T1, Oxysterol-binding protein 1 (Homo sapiens, UniProt P22059).
T1 sequence (P22059 whole entry): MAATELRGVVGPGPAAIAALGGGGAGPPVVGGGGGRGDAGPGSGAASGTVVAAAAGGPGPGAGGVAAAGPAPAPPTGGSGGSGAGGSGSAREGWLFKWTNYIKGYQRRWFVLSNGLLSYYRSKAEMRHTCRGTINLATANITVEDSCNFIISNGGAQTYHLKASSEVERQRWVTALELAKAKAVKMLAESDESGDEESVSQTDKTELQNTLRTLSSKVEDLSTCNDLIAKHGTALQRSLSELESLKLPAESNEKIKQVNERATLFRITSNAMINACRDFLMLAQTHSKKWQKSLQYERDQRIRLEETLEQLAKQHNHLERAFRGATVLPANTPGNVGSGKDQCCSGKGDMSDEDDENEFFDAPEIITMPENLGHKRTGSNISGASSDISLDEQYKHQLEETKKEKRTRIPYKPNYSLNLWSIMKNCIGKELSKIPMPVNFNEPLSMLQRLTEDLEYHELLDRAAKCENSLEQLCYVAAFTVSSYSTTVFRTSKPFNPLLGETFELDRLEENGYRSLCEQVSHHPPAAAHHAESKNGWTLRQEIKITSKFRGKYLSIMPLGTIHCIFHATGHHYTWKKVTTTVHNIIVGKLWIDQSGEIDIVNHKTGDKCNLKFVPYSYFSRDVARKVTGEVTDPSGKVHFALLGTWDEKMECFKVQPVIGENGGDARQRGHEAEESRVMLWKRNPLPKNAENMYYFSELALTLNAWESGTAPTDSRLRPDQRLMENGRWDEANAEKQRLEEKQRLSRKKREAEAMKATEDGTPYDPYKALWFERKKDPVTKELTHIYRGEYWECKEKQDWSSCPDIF
Put plainly: Inhibition of human C-terminal 6-His tagged OSBP ORD domain (401 to 807 residues) expressed in baculovirus-infected Sf9 cells assessed as reduction in DHE transfer from liposome (Le mimicking ER) to liposome (Lg mimicking golgi) with compound by FRET assay. A digest of the protocol:
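Purified human OSBP ORD (401-807, C-terminal 6×His) from baculovirus-infected Sf9 cells, used in a DHE sterol transfer fluorescence assay. Signal corrected for compound fluorescence. Kinetics fitted linearly or by ΔF = ΔFmax(1 − e^−kt) to give apparent k, which was plotted against compound concentration. Ki from a quadratic (tight binders) or hyperbolic equation, three independent experiments.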

Data set [4] in a line: Metabolic stability in mouse plasma assessed as compound remaining at 5 uM and measured after 120 mins by UPLC-MS/MS analysis. The note with it: read-out: Stability. The format is ADME, cell-free. Summed up:
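Male mouse plasma at 37 °C with compound added from a 5 µM solution […]. Sampled at 0, 15, 30, 45, 60 and 120 min, quenched with acetonitrile and read by LC-MS/MS (MRM) in duplicate. Procaine positive control. Remaining % and t1/2 derived from MRM area relative to t = 0.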

Data set [5] can be described thus: Metabolic stability in mouse liver microsomes assessed as compound remaining at 2.5 uM and measured after 45 mins in presence of NADPH by LC-MS/MS analysis. Type of data set: ADME, Microsome. To be noted: read-out: Stability.
A short description of data set [6]: Metabolic stability in mouse liver microsomes assessed as intrinsic clearance at 2.5 uM and measured upto 45 mins in presence of NADPH by LC-MS/MS analysis. Type of data set: ADME, Microsome. To be noted: read-out: CLH.
Data set [7] is described as follows: Metabolic stability in mouse liver microsomes assessed as compound remaining at 2.5 uM and measured after 45 mins in absence of NADPH by LC-MS/MS analysis. Type of data set: ADME, Microsome. The note with it: read-out: Stability.

Take `C#CCOc1cc(/C=C/c2cc(O)c(CC=C(C)C)c(O)c2)cc2c1O[C@]1(C)CC[C@@H](O)C(C)(C)[C@H]1C2`: the IC50 came to 286 nM in data set [1] and 3900 nM in data set [2]. In data set [3], the Ki is 43 nM.

`CC1(C)CCc2c(O)cc(/C=C/c3cc(O)c4c(c3)C[C@@H]3C(C)(C)[C@H](O)CC[C@@]3(C)O4)cc2O1`: the figures for the 50% inhibitory concentration (IC50) in data set [1] and in data set [2] were 9.4 nM and 647 nM, respectively. The Ki in data set [3] was below 1 nM. The remaining at 2 h, 5 µM in data set [4] is 100%. For the same compound, the remaining at 0.75 h, 2.5 µM amounted to 48.6% in data set [5] and 100% in data set [7]. For the same compound, the microsomal CLint at 2.5 µM in data set [6] came out at 32 µL/min/mg.

`COc1cc(/C=C/c2cc(O)c3c(c2)OC(C)(C)C(O)C3)cc2c1O[C@]1(C)C[C@@H](O)[C@@H](O)C(C)(C)[C@H]1C2` (stereo partly specified) [SCHWEINFURTHIN H]: the figures for the 50% inhibitory concentration (IC50) in data set [1] and in data set [2] were 656 nM and 1790 nM, respectively. Besides, the inhibition constant (Ki) in data set [3] was determined as 401 nM.

For the compound `COc1cc(/C=C/c2cc(O)c3c(c2)OC(C)(C)CC3)cc2c1O[C@]1(C)C[C@@H](O)[C@@H](O)C(C)(C)[C@H]1C2`, the IC50 in data set [1] came out at 336 nM; in data set [2] it was 1100 nM. In addition, the inhibitory constant (Ki) in data set [3] is 16 nM.

With `COc1cc(CCc2cc(O)c3c(c2)OC(C)(C)CC3)cc2c1O[C@]1(C)CC[C@@H](O)C(C)(C)[C@H]1C2`, the results for the half-maximal inhibitory concentration (IC50) in data set [1] and in data set [2] were 3850 nM and above 10000 nM, respectively. Moreover, in data set [3], the Ki came to 46 nM.

For the compound `COc1cc(CCc2cc(O)c3c(c2)OC(C)(C)CC3)cc2c1O[C@]1(C)CC[C@@H](OC=O)C(C)(C)[C@H]1C2`, the IC50 in data set [1] is 1480 nM; in data set [2] it was above 10000 nM. Also, the Ki in data set [3] came to 3700 nM.

Turning to `COc1cc(/C=C/c2cc(O)c3c(c2)OC(C)(C)CC3)cc2c1O[C@]1(C)CC[C@@H](O)C(C)(C)[C@H]1C2`, the values for the IC50 in data set [1] and in data set [2] were 478 nM and 2530 nM, respectively. Moreover, in data set [3], the Ki was 64 nM.

On to `CC1(C)CCc2c(O)cc(CCc3cc(O)c4c(c3)C[C@@H]3C(C)(C)[C@H](O)CC[C@@]3(C)O4)cc2O1`, for which the IC50 was 77 nM in data set [1] and 3910 nM in data set [2]. Besides, the Ki in data set [3] is below 1 nM.

Consider `COc1cc(/C=C/c2cc(O)c3c(c2)OC(C)(C)CC3)cc2c1O[C@]1(C)C[C@@H](O)[C@@H](OC=O)C(C)(C)[C@H]1C2`, for which the 50% inhibitory concentration (IC50) was found to be 500 nM in data set [1] and 2150 nM in data set [2]. For the same compound, in data set [3], the Ki came out at 829 nM.

For `CC1(C)CCc2c(O)cc(CCc3cc(O)c4c(c3)C[C@@H]3C(C)(C)[C@H](OC=O)CC[C@@]3(C)O4)cc2O1`, the IC50 in data set [1] is 67 nM; in data set [2], 3040 nM. The inhibition constant (Ki) in data set [3] came to 3220 nM.

For `C=CCc1c(/C=C/c2cc(O)c(CC=C(C)C)c(O)c2)cc2c(c1O)O[C@]1(C)CC[C@@H](O)C(C)(C)[C@H]1C2`, the figures for the concentration for half-maximal inhibition (IC50) in data set [1] and in data set [2] were 457 nM and 2860 nM, respectively. Besides, the Ki in data set [3] turned out to be 119 nM.

For `CC(C)=CCc1c(O)cc(/C=C/c2cc3c(c4c2C=CCO4)O[C@]2(C)CC[C@@H](O)C(C)(C)[C@H]2C3)cc1O`, the IC50 in data set [1] was 481 nM; in data set [2], above 10000 nM. In addition, the Ki in data set [3] was 37 nM.

As for `C=CCOc1cc(/C=C/c2cc(O)c(CC=C(C)C)c(O)c2)cc2c1O[C@]1(C)CC[C@@H](O)C(C)(C)[C@H]1C2`, the IC50 in data set [1] was determined as 420 nM; in data set [2], 5000 nM. Further, the Ki in data set [3] worked out at 31 nM.

As to `COc1cc(/C=C/c2cc(O)c(CC=C(C)C)c(O)c2)cc2c1O[C@]1(C)CC[C@@H](O)C(C)(C)[C@H]1C2` [SCHWEINFURTHIN F], the IC50 came out at 98 nM in data set [1] and 605 nM in data set [2]. The Ki in data set [3] worked out at 6 nM.

As to `CC(C)=CCc1c(O)cc(/C=C/c2cc(O)c3c(c2)C[C@@H]2C(C)(C)[C@H](O)[C@H](O)C[C@@]2(C)O3)cc1O` [VEDELIANIN], the results for the IC50 in data set [1] and in data set [2] were 15 nM and 966 nM, respectively. Also, the Ki in data set [3] is below 1 nM.

With `COc1cc(/C=C/c2cc(O)c(CC=C(C)C)c(O)c2)cc2c1O[C@@]1(C)[C@H](C2)C(C)(C)[C@H](O)C[C@@H]1O`, the IC50 in data set [1] was found to be 510 nM; in data set [2], 1120 nM. Moreover, in data set [3], the Ki was found to be 254 nM.

For `CC(C)=CCC/C(C)=C/Cc1cc(/C=C/c2cc(O)c(CC=C(C)C)c(O)c2)cc(O)c1O` [MAPPAIN], the concentration for half-maximal inhibition (IC50) in data set [1] is 7000 nM; in data set [2], above 10000 nM. The Ki in data set [3] amounted to 3000 nM.

`COc1cc(/C=C/c2cc(O)c(CC=C(C)C)c(O)c2)cc2c1O[C@]1(C)C[C@@H](O)[C@@H](O)C(C)(C)[C@H]1C2` [SCHWEINFURTHIN E]: the half-inhibitory concentration (IC50) in data set [1] was determined as 22 nM; in data set [2], 397 nM. The Ki in data set [3] is below 1 nM.

Consider `COc1cc(/C=C/c2cc(O)c3c(c2)OC(C)(C)CC3)cc2c1O[C@]1(C)CC[C@@H](OC=O)C(C)(C)[C@H]1C2`, for which the IC50 in data set [1] was found to be 380 nM; in data set [2], 2420 nM. The inhibition constant (Ki) in data set [3] was determined as 523 nM.

The values above are taken from ChEMBL document CHEMBL5370602, “Structure-Based Design of a Lead Compound Derived from Natural Schweinfurthins with Antitumor Properties That Target Oxysterol-Binding Protein” (J Med Chem, 2023).
